# Results as given in ChEMBL document CHEMBL4196091 (Eur J Med Chem, 2018).
# The source made the active and inactive calls. The calls are words filed in the database; no cut-off is given here.
# What was measured:
# HT-29 [1] = assay: Antiproliferative activity against human HT-29 cells after 2 days by MTT assay; format: functional, cell-based; details: HT-29, 48 h
# MCF7 = assay: Antiproliferative activity against human MCF7 cells after 2 days by MTT assay; format: functional, cell-based; details: MCF7, 48 h
# A549 [2] = assay: Antiproliferative activity against human A549 cells after 2 days by MTT assay; format: functional, cell-based; details: A549, 48 h
# HEK293 = assay: Antiproliferative activity against HEK293 cells after 2 days by MTT assay; format: ADME, cell-based; details: Homo sapiens, HEK293, 48 h
# A549 [3] = assay: Cell cycle arrest in human A549 cells assessed as accumulation at sub-G0 phase at 50 nM after 24 hrs by propidium iodide staining based flow cytometry (reference value: 2 +/- 1%); format: functional
# Outline: (§1)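 A549 cells maintained in DMEM (1 g/L glucose, 2 mM glutamine, penicillin/streptomycin/amphotericin B, 10% FBS) and treated for 24 h. Cells were then fixed, RNase-treated and stained with propidium iodide. DNA content was measured by flow cytometry to give cell-cycle phase distribution, including a sub-G1 peak. Data are means (±SD) of two experiments.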
# A549 [4] = assay: Cell cycle arrest in human A549 cells assessed as accumulation at G0/G1 phase at 50 nM after 24 hrs by propidium iodide staining based flow cytometry (reference value: 73 +/- 3%); format: functional; outline: as §1
# A549 [5] = assay: Cell cycle arrest in human A549 cells assessed as accumulation at S phase at 50 nM after 24 hrs by propidium iodide staining based flow cytometry (reference value: 15 +/- 6%); format: functional; outline: as §1
# A549 [6] = assay: Cell cycle arrest in human A549 cells assessed as accumulation at G2/M phase at 50 nM after 24 hrs by propidium iodide staining based flow cytometry (reference value: 11 +/- 4%); format: functional; outline: as §1
# A549 [7] = assay: Cell cycle arrest in human A549 cells assessed as accumulation at G2/M phase at 3 nM after 24 hrs by propidium iodide staining based flow cytometry; format: functional; outline: as §1
# A549 [8] = assay: Cell cycle arrest in human A549 cells assessed as accumulation at sub-G0 phase at 20 nM after 24 hrs by propidium iodide staining based flow cytometry (reference value: 2 +/- 1%); format: functional; outline: as §1
# A549 [9] = assay: Cell cycle arrest in human A549 cells assessed as accumulation at G0/G1 phase at 20 nM after 24 hrs by propidium iodide staining based flow cytometry (reference value: 73 +/- 3%); format: functional; outline: as §1
# A549 [10] = assay: Cell cycle arrest in human A549 cells assessed as accumulation at S phase at 20 nM after 24 hrs by propidium iodide staining based flow cytometry (reference value: 15 +/- 6%); format: functional; outline: as §1
# A549 [11] = assay: Cell cycle arrest in human A549 cells assessed as accumulation at G2/M phase at 20 nM after 24 hrs by propidium iodide staining based flow cytometry (reference value: 11 +/- 4%); format: functional; outline: as §1
# HT-29 [12] = assay: Downregulation of c-Myc gene expression in human HT-29 cells assessed as c-Myc mRNA level at […] after 48 hrs by RT-PCR method (reference value: 100%); format: functional
# HT-29 [13] = assay: Downregulation of hTERT gene expression in human HT-29 cells assessed as hTERT mRNA level at […] after 48 hrs by RT-PCR method (reference value: 100%); format: functional
# HT-29 [14] = assay: Downregulation of VEGF gene expression in human HT-29 cells assessed as VEGF mRNA level at […] after 48 hrs by RT-PCR method (reference value: 100%); format: functional
# HT-29 [15] = assay: Inhibition of VEGF protein secretion in human HT-29 cells assessed as VEGF protein level at […] after 48 hrs by ELISA (reference value: 100%); format: functional; design: scale not given: the % may be the effect or the level left
# A549 [16] = assay: Cell cycle arrest in human A549 cells assessed as accumulation at sub-G0 phase at 15 nM after 24 hrs by propidium iodide staining based flow cytometry (reference value: 2 +/- 1%); format: functional; outline: as §1
# A549 [17] = assay: Cell cycle arrest in human A549 cells assessed as accumulation at G0/G1 phase at 15 nM after 24 hrs by propidium iodide staining based flow cytometry (reference value: 73 +/- 3%); format: functional; outline: as §1
# A549 [18] = assay: Cell cycle arrest in human A549 cells assessed as accumulation at S phase at 15 nM after 24 hrs by propidium iodide staining based flow cytometry (reference value: 15 +/- 6%); format: functional; outline: as §1
# A549 [19] = assay: Cell cycle arrest in human A549 cells assessed as accumulation at G2/M phase at 15 nM after 24 hrs by propidium iodide staining based flow cytometry (reference value: 11 +/- 4%); format: functional; outline: as §1
# A549 [20] = assay: Cell cycle arrest in human A549 cells assessed as accumulation at G2/M phase at 0.5 times antiproliferative IC50 after 24 hrs by propidium iodide staining based flow cytometry; format: functional; outline: as §1
# HT-29 [21] = assay: Downregulation of c-Myc gene expression in human HT-29 cells assessed as c-Myc mRNA level at 10 nM after 48 hrs by RT-PCR method (reference value: 100%); format: functional
# Outline: (§2)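 HT-29 cells were taken at 70–80% confluence and seeded at 1.5 x 10^5 per well. After 24 h they were exposed to compound for 48 h. Total RNA was isolated and TaqMan RT-qPCR run for VEGF-A, c-MYC and hTERT, normalized to β-actin. Expression is given as percent of DMSO control, with at least three measurements and one-sample t-tests.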
# HT-29 [22] = assay: Downregulation of hTERT gene expression in human HT-29 cells assessed as hTERT mRNA level at 10 nM after 48 hrs by RT-PCR method (reference value: 100%); format: functional; outline: as §2
# HT-29 [23] = assay: Downregulation of VEGF gene expression in human HT-29 cells assessed as VEGF mRNA level at 10 nM after 48 hrs by RT-PCR method (reference value: 100%); format: functional; outline: as §2
# HT-29 [24] = assay: Inhibition of VEGF protein secretion in human HT-29 cells assessed as VEGF protein level at 10 nM after 48 hrs by ELISA (reference value: 100%); format: functional; design: scale not given: the % may be the effect or the level left
SMILES,IC50 (HT-29 [1]) [nM],IC50 (MCF7) [nM],IC50 (A549 [2]) [nM],IC50 (HEK293) [nM],Activity (A549 [7]),Activity (HT-29 [12]) [%],Activity (HT-29 [13]) [%],Activity (HT-29 [14]) [%],Activity (HT-29 [15]) [%],Activity (A549 [16]) [%],Activity (A549 [17]) [%],Activity (A549 [18]) [%],Activity (A549 [19]) [%],also measured
COc1cc2c(c(OC)c1OC)-c1ccc(OC)c(=O)cc1[C@@H](NC(=O)c1ccccc1)CC2,8.1,5,10,13,–,–,–,–,–,–,–,–,–,Activity (A549 [3]): 4%; Activity (A549 [4]): 29%; Activity (A549 [5]): 28%; Activity (A549 [6]): 40%
COc1cc2c(c(OC)c1OC)-c1ccc(OC)c(=O)cc1[C@@H](NC(=O)c1cccc(Cl)c1)CC2,1.8,3.4,3.1,3,Active,20,59,30,48,–,–,–,–,Activity (A549 [8]): 6%; Activity (A549 [9]): 24%; Activity (A549 [10]): 15%; Activity (A549 [11]): 57%
COc1cc2c(c(OC)c1OC)-c1ccc(OC)c(=O)cc1[C@@H](NC(=O)c1ccc(Cl)cc1)CC2,1.79,6.7,6.6,10.1,Active,37,73,37,54,2,27,14,48,–
COc1cc2c(c(OC)c1OC)-c1ccc(OC)c(=O)cc1[C@@H](NC(=O)c1ccccc1Cl)CC2,2.3,4.5,13,5.93,Active,38,54,32,54,3,11,26,55,–
COc1cc2c(c(OC)c1OC)-c1ccc(OC)c(=O)cc1[C@@H](NC(=O)c1ccccc1C)CC2,5.7,2.02,2,9,–,–,–,–,–,–,–,–,–,Activity (A549 [3]): 8%; Activity (A549 [4]): 24%; Activity (A549 [5]): 14%; Activity (A549 [6]): 47%
COc1cc2c(c(OC)c1OC)-c1ccc(OC)c(=O)cc1[C@@H](NC(=O)Cc1ccccc1)CC2,2.84,2.6,2.8,3.9,–,–,–,–,–,–,–,–,–,Activity (A549 [8]): 5%; Activity (A549 [9]): 19%; Activity (A549 [10]): 16%; Activity (A549 [11]): 60%
COc1cc2c(c(OC)c1OC)-c1ccc(OC)c(=O)cc1[C@@H](NC(=O)CBr)CC2,13.7,16.4,26,14.4,–,–,–,–,–,3,25,19,53,Activity (A549 [20]): Active; Activity (HT-29 [21]): 35%; Activity (HT-29 [22]): 79%; Activity (HT-29 [23]): 44%; Activity (HT-29 [24]): 100%
